In article PMC2937276 (Molecular cancer therapeutics, 2010):
Like-named read-outs stand apart in the source and are kept apart here.

How the values were obtained:
[1] = tested on: GBM culture 2000; assay: XTT cell proliferation assay; format: cell-based, Mouse; details: Mus musculus, 36 h
Summary of the method: (§1)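 Primary human or mouse GBM cultures (DMEM, 10% FBS) were seeded at 5000 cells per 96-well well. Cells were cultured with test compound or vehicle for 36 h. Proliferation was read by XTT assay in quadruplicate. IC50 came from nonlinear-regression curve fitting.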

[2] = tested on: GBM culture GBM39; assay: XTT cell proliferation assay; format: cell-based, Human; details: Homo sapiens, GBM39, 36 h
Summary of the method: as §1

[3] = tested on: GBM culture 2414; assay: XTT cell proliferation assay; format: cell-based, Mouse; details: Mus musculus, 36 h
Summary of the method: as §1

[4] = tested on: GBM culture 2231; assay: XTT cell proliferation assay; format: cell-based, Mouse; details: Mus musculus, 36 h
Summary of the method: as §1

[5] = tested on: GBM culture GBM43; assay: XTT cell proliferation assay; format: cell-based, Human; details: Homo sapiens, 36 h
Summary of the method: as §1

[6] = tested on: GBM culture 69; assay: XTT cell proliferation assay; format: cell-based, Mouse; details: Mus musculus, 36 h
Summary of the method: as §1

[7] = tested on: primary astrocytes cultures; assay: Cell counting, growth of primary astrocytes under drug; format: cell-based, Mouse; details: increasing concentrations for 24 hours; 250 nM over time
Summary of the method: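 Primary mouse astrocyte cultures were grown with rising compound concentrations for 24 h, then counted. A second set was exposed to 250 nM for the indicated times before viable-cell counts. Counts are expressed as % of untreated cells. Values are means of triplicates with SD; t-test.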

[8] = tested on: GBM culture GBM6; assay: XTT cell proliferation assay; format: cell-based, Human; details: Homo sapiens, GBM6, 36 h
Summary of the method: as §1

[9] = format: in vivo, CD-1 mice; details: for Kp: brain and plasma
[10] = male, CD-1, mouse, brain, iv, 25 mg/kg
[11] = male, CD-1, mouse, brain, iv, 70 mg/kg
[12] = male, CD-1, mouse, plasma, iv, 25 mg/kg
[13] = male, CD-1, mouse, plasma, iv, 70 mg/kg
[14] = repeat dose, 25 mg/kg i.v. every other day

O=C1OCC/C=C/CC/C=C/C(=N/OCC(=O)N2CCCCC2)Cc2c(Cl)c(O)cc(O)c21 [NXD30001]
IC50 [1]: 115 ± 9.4 nM | IC50 [2]: 111.6 ± 1 nM | IC50 [3]: 31.7 ± 4.9 nM | IC50 [4]: 146 ± 3.7 nM | IC50 [5]: 86.3 ± 0.2 nM | IC50 [6]: 73.4 ± 2.5 nM | inhibition of astrocyte growth [7]: but not of astrocytes | IC50 [8]: 1220 ± 35.1 nM | AUC(0-t) ([9]; brain, repeated i.v. injections 25 mg/kg every other day, 7 doses): 940 ng·h/g | AUC(0-t) ([9]; brain, single i.v. injection 70 mg/kg): 1073 ng·h/g | Kp ([9]; male, CD-1, mouse, iv, 25 mg/kg): 0.135 | Kp ([9]; male, CD-1, mouse, iv, 70 mg/kg): 0.201 | Cmax [9, 10]: 210 ng/g | Tmax [9, 10]: 0.25 h | half-life [9, 10]: 8.99 h | Cmax [9, 11]: 223 ng/g | Tmax [9, 11]: 0.5 h | half-life [9, 11]: 4.07 h | AUC(0-t) [9, 12]: 6960 ng·h/mL | C0 at 0.5 h [9, 12]: 4530 ng/mL | Vd [9, 12]: 27.9 L/kg | clearance [9, 12]: 59.8 mL/min/kg | half-life [9, 12]: 5.4 h | AUC(0-t) [9, 13]: 5350 ng·h/mL | C0 [9, 13]: 2140 ng/mL | Vd [9, 13]: 51.5 L/kg | clearance [9, 13]: 217 mL/min/kg | half-life [9, 13]: 2.74 h | concentration detected in brain prior to the last dose [9, 14]: less than 10 ng/g | concentration detected in plasma prior to the last dose [9, 14]: less than 10 ng/mL
